Data on 4 compounds can be found in ChEMBL document CHEMBL1147067, “Inhibitors of metabolism rescue cell death in Huntington's disease models” (Proc Natl Acad Sci U S A, 2007).

The term EC50 denotes the concentration at which the effect is half-maximal.

A short description of data set [1]: Cell death rescue in rat striatal neuron N548 mutant cells relative to rotenone. Type of data set: functional.
The nature of data set [2]: Cell death rescue in rat striatal neuron N548 mutant cells. Type of data set: functional.
Data set [3] is described as follows: Toxicity in rat striatal neuronal N548 mutant cells. The following applies: read-out: TC50 (the source's name).
The test system of data set [4] is Caenorhabditis elegans. Description: Cell death rescue of ASH neuronal cells in Caenorhabditis elegans Huntington's disease model. Type of data set: functional, organism-based. Summed up: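 pqe-1;Htn-Q150 C. elegans L1 larvae, which express human htt 1–171 with 150Q in ASH neurons, were kept at 15°C in liquid S medium with E. coli OP50 and compound or DMSO (1.5%). A starvation variant used L1-arrested larvae without food at 25°C. ASH survival was scored as GFP fluorescence in live animals, 100 neurons in more than 50 animals per treatment per time point.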

Data set [5] has as its system Caenorhabditis elegans. Kind of data set: Toxicity in Caenorhabditis elegans Huntington's disease model. The class given is organism-based. The settings on record: for TC50: caenorhabditis elegans, in vivo.
Data set [6] relates to Drosophila. Kind of data set: Toxicity in drosophila Huntington's disease model. The class given is organism-based. The settings on record: in vivo.
Data set [7] concerns Drosophila. Kind of data set: Cell death rescue of neuronal cells in drosophila Huntington's disease model. The class given is functional, organism-based. Summed up:
(§1)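 Flies of Drosophila HD strain 8534, which express human htt 1–170 with 120Q in the eye, were fed compound mixed into food (renewed every 2 days) or vehicle (0.1% DMSO) at 25°C. Rhabdomeres per ommatidium were counted by the pseudopupil technique at 9 days post-eclosion, blinded, with equal numbers of males and females. 8–10 flies per treatment, 35 ommatidia each; Student's t test.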

In data set [8] the target is Glycogen synthase kinase-3 beta (Rattus norvegicus) (UniProt P18266). Description: Activation of GSKbeta in rat striatal neuronal N548 mutant cells.
The species named for data set [9] is Rattus norvegicus. Description: Cell death rescue in rat striatal neuronal N548 mutant cells at 10 uM after 2 days by calcein acetoxymethyl ester assay in presence of U0126. Type of data set: functional.
For data set [10], the target named is MAP kinase p38 (Homo sapiens) (UniProt O15264+Q15759+Q16539+P53778). Description: Activation of p38 MAPK in rat striatal neuronal N548 mutant cells.
The species entered for data set [11] is Rattus norvegicus. Description: Activation of AKT in rat striatal neuronal N548 mutant cells at 10 uM by Western blotting. Summed up: (§2)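 N548 mutant htt-expressing striatal cells were treated with compound or vehicle (0.1% DMSO) in serum-deprived medium (0.5% FCS, 39°C) or in 10% serum medium. Lysates were Western blotted with phospho-specific antibodies against AKT Ser473, AKT Thr308 and ERK Thr202/Tyr204. Total AKT, total ERK and tubulin served as controls. The concentration series was read at 8 h.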
(In general: Immunoblotting shows a protein as a band on a membrane.)

For data set [12], the species on record is Rattus norvegicus. Description: Activation of AKT in DNA-deficient rat striatal neuronal N548 mutant cells at 10 uM after 6 hrs by Western blotting.
Data set [13] is filed under the species Rattus norvegicus. Description: Cell death rescue in rat striatal neuronal N548 mutant cells analysed every day for 7 days at 10 uM by trypan blue dye-exclusion assay. Type of data set: functional. An outline of the steps: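 Death was induced in N548 mutant cells by switching to 0.5% FCS medium at 39°C, with compound or DMSO present. Viability was measured daily for 7 days by automated trypan blue (0.4%) dye exclusion, counting at least 200 cells per sample and reporting % trypan blue-negative cells. Two independent experiments were run, each in duplicate.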

The target in data set [14] is Glycogen synthase kinase-3 alpha (Rattus norvegicus) (UniProt P18265). Kind of data set: Activation of GSKalpha in rat striatal neuronal N548 mutant cells.
For data set [15], the species on record is Rattus norvegicus. Kind of data set: Suppression of cell death in rat striatal neuronal N548 mutant cells assessed as suppression of caspase 3 activation by Western blotting. Type of data set: functional. An outline of the steps:
(§3)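 Serum-deprived N548 mutant cells (0.5% FCS, 39°C) were treated with compound or DMSO. Cleaved active caspase 3 and caspase 7 fragments were detected by Western blotting, with tubulin as loading control.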

The species named for data set [16] is Rattus norvegicus. Kind of data set: Suppression of cell death in rat striatal neuronal N548 mutant cells assessed as suppression of caspase 7 activation by Western blotting. Type of data set: functional. An outline of the steps:
as §3

Data set [17] can be described thus: Decrease in htt expression in rat striatal neuron N548 mutant cells assessed as visible htt aggregation after 12 hrs by Western blotting. Type of data set: functional. More on the design: scale not given: the % may be the effect or the level left.
In data set [18] the target is Tyrosine-protein kinase JAK2 (Rattus norvegicus) (UniProt Q62689). Kind of data set: Activation of JAK2 in rat striatal neuronal N548 mutant cells.
Data set [19] is filed under the species Rattus norvegicus. Description: Activation of NF-kappaB in rat striatal neuronal N548 mutant cells.
The species entered for data set [20] is Rattus norvegicus. Kind of data set: Cell death rescue in DNA-deficient rat striatal neuronal N548 mutant cells at 10 uM. The class given is functional.
For data set [21], the species on record is Rattus norvegicus. Kind of data set: Activation of ERK in rat striatal neuronal N548 mutant cells at 50 uM by Western blotting. Summed up: as §2
Data set [22] is filed under the species Rattus norvegicus. Kind of data set: Activation of AKT in rat striatal neuronal N548 mutant cells at 50 uM by Western blotting. Summed up: as §2
In data set [23] the test system is Drosophila. Kind of data set: Decrease in rhabdomere degeneration in Drosophila photoreceptor assessed as number of rhabdomeres per ommatidium at day 9. Type of data set: functional, organism-based. An outline of the steps: as §1
The species entered for data set [24] is Rattus norvegicus. Kind of data set: Activation of ERK in rat striatal neuronal N548 mutant cells after 8 hrs by Western blotting. An outline of the steps: as §2
Data set [25] is filed under the species Rattus norvegicus. Kind of data set: Activation of AKT in rat striatal neuronal N548 mutant cells after 8 hrs by Western blotting. An outline of the steps:
as §2

For data set [26], the species on record is Rattus norvegicus. Description: Decrease in ATP levels in rat striatal neuronal N548 mutant cells after 8 hrs in serum-deprived medium by luminescence-based assay in presence of glucose. Type of data set: functional. Summed up:
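N548 mutant cells were plated at 10^5 cells per 60-mm dish, treated, and after 8 h in serum-deprived medium were lysed. Total ATP was measured by luciferase luminescence (12 s integration), normalized to cell number, and expressed relative to untreated cells at 0 h (100%). Triplicate, mean ± SD.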

For data set [27], the species on record is Rattus norvegicus. Kind of data set: Cell death rescue in rat striatal neuronal N548 mutant cells at 10 uM after 2 days by calcein acetoxymethyl ester assay in presence of LY-294002. The class given is functional.
The species entered for data set [28] is Rattus norvegicus. Kind of data set: Cell death rescue in rat striatal neuronal N548 mutant cells by calcein acetoxymethyl ester assay. Type of data set: functional. An outline of the steps:
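N548 mutant cells in serum-deprived medium (0.5% FCS, 39°C) were treated across a dose range. Viability was read by calcein acetoxymethyl ester fluorescence and expressed as fold increase over DMSO-treated cells. Triplicate wells, mean ± SD.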

The species entered for data set [29] is Rattus norvegicus. Description: Activation of ERK in rat striatal neuronal N548 mutant cells at 10 uM by Western blotting. An outline of the steps: as §2
The species named for data set [30] is Rattus norvegicus. Description: Activation of ERK in […] rat striatal neuronal N548 mutant cells at 10 uM after 6 hrs by Western blotting. The following applies: 50 uM, in the assay text read “50 uM” for “10 uM”. An outline of the steps:
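N548 mutant htt-expressing striatal cells were exposed to compound or vehicle (0.1% DMSO) in serum-deprived medium (0.5% FCS, 39°C). Lysates were analysed by Western blotting with a phospho-specific antibody against threonine 202/tyrosine 204 ERK. Total ERK and tubulin served as controls.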

The source made the active and inactive calls. No cut-off for these calls is given here. A value given as a limit tells only on which side of the number the result lay.

Glycogen synthase kinase-3 beta (Rattus norvegicus), sequence (P18266 whole entry, looked up): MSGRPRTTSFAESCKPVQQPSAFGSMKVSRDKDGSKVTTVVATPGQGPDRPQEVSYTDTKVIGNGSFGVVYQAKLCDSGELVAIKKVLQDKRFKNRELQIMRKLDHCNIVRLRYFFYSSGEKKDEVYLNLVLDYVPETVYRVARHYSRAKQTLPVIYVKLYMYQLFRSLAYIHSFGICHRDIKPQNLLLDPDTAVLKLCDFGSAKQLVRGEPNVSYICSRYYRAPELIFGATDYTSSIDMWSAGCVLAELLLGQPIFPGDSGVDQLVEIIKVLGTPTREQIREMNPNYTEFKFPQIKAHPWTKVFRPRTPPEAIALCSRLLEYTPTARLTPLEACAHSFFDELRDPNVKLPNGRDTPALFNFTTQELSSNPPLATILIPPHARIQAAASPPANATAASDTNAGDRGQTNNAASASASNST
Glycogen synthase kinase-3 alpha (Rattus norvegicus), sequence (P18265 whole entry): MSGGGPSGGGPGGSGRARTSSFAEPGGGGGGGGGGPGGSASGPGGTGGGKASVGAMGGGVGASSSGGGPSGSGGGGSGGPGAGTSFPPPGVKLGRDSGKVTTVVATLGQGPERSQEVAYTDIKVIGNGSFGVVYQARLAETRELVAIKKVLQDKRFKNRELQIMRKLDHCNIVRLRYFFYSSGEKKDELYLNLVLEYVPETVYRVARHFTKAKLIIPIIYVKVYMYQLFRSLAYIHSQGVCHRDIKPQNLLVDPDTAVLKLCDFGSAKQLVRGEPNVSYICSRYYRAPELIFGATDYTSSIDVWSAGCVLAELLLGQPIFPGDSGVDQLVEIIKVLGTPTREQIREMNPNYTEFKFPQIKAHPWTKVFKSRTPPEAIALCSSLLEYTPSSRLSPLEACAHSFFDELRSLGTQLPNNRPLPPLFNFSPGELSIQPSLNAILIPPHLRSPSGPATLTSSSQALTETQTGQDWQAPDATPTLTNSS
Tyrosine-protein kinase JAK2 (Rattus norvegicus), sequence (Q62689 whole entry): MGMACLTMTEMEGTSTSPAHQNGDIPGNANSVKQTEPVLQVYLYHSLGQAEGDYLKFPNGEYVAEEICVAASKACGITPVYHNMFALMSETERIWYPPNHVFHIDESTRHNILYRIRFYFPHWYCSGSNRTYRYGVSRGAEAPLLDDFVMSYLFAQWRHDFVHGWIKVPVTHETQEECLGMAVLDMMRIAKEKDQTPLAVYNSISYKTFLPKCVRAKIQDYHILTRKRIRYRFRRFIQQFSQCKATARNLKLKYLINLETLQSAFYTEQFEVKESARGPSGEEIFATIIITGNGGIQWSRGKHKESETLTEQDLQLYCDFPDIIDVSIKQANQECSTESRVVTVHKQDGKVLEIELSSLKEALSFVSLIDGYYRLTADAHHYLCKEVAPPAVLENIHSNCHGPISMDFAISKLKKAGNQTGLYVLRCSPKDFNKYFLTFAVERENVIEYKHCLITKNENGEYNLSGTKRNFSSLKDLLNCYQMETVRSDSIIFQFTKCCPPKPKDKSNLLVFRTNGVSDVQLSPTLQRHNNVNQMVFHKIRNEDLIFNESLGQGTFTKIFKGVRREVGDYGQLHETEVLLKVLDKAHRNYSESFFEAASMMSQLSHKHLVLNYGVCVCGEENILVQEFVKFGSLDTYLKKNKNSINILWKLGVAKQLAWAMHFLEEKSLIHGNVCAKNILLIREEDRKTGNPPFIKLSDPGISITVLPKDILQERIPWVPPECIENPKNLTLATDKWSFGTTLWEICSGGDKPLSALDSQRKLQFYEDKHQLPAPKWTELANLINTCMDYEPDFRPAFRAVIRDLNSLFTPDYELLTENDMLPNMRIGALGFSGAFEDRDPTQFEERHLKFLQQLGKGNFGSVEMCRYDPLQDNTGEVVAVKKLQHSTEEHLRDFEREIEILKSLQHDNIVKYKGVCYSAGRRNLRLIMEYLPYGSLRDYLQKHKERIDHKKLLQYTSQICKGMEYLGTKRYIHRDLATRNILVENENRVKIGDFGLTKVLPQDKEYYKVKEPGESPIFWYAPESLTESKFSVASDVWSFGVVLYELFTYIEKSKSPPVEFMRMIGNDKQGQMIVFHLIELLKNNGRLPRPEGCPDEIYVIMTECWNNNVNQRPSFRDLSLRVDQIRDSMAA

Take `[F-].[Na+]` [SODIUM FLUORIDE]: the Activity in data set [1] worked out at 0.6. Besides, the EC50 in [2] was 2000 µM. In data set [3], the CC50 is 10 mM.

Take `O=[N+]([O-])c1ccc(O)c([N+](=O)[O-])c1` [2,4-DINITROPHENOL]: the Activity in data set [1] is 1. The EC50 in the data set with Caenorhabditis elegans [4] turned out to be 700 µM; in [2] it was 200 µM; in the data set with Drosophila [7] it was 1250 µM. In addition, the TC50 with Caenorhabditis elegans [5] is 2000 µM; with Drosophila [6] it was 10 mM. Moreover, the CC50 in data set [3] came out at 16 mM.

In the case of `C=C(C)[C@H]1Cc2c(ccc3c2O[C@@H]2COc4cc(OC)c(OC)cc4[C@@H]2C3=O)O1` [ROTENONE], the result (in data set [8]; in the data set filed under Rattus norvegicus [9]; in data set [10]; in [14]; in data set [18]; in the data set listed under Rattus norvegicus [19]) was inactive. In addition, the result in the data set listed under Rattus norvegicus [26] and in the data set filed under Rattus norvegicus [27] was inactive. The EC50 in the data set on Caenorhabditis elegans [4] was 2 µM; in the data set on Caenorhabditis elegans [5] (Caenorhabditis elegans) it was 2000 nM; in [2] it was 0.5 µM; in the data set on Drosophila [7], 10 µM. Further, the result in the data set filed under Rattus norvegicus [11], in the data set filed under Rattus norvegicus [12], in the data set filed under Rattus norvegicus [13], in the data set filed under Rattus norvegicus [15], in the data set filed under Rattus norvegicus [16] and in the data set listed under Rattus norvegicus [20] was Active. The result in the data set listed under Rattus norvegicus [21], in the data set listed under Rattus norvegicus [22], with Drosophila [23], in the data set filed under Rattus norvegicus [28] and in the data set filed under Rattus norvegicus [29] was Active. The TC50 in the data set with Caenorhabditis elegans [5] is 16 µM; in the data set on Drosophila [6], 0.05 mM. Besides, the Activity is below 1% in data set [17], “Dose-dependent effect” in the data set listed under Rattus norvegicus [24] and “Dose-dependent effect” in the data set filed under Rattus norvegicus [25]. In addition, the CC50 in data set [3] was 0.04 mM.

Turning to `CC(C)(C)OC(=O)N[C@@H](CC(=O)O)C(=O)CF`, the outcome in the data set filed under Rattus norvegicus [30] and in the data set listed under Rattus norvegicus [22] was Active.
